What was measured:
MCF7 = assay: Antiproliferative activity against human MCF7 cells after 96 hrs by Oncotest monolayer assay; type: functional, cell-based
Method in brief: (§1)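 Cells from exponential-phase cultures seeded at 8000-12,000 cells/well, left 24 h to recover, then given compound at 10 concentrations in half-log steps up to 100 µM, in triplicate. After 96 h total exposure, wells were PBS-washed and stained with 7 µg/ml propidium iodide plus 0.1% Triton X-100 for 1-2 h at room temperature. Fluorescence (ex 530/em 620 nm) was read. Absolute IC50 was obtained by non-linear regression.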

CWR22R [1] = assay: Antiproliferative activity against human 22Rv1 cells after 96 hrs by Oncotest monolayer assay; type: functional, cell-based; method in brief: as §1
Androgen receptor = target: T1, Androgen receptor (Homo sapiens, UniProt P10275); assay: Antagonist activity against androgen receptor (unknown origin)
T1 sequence (P10275 whole entry): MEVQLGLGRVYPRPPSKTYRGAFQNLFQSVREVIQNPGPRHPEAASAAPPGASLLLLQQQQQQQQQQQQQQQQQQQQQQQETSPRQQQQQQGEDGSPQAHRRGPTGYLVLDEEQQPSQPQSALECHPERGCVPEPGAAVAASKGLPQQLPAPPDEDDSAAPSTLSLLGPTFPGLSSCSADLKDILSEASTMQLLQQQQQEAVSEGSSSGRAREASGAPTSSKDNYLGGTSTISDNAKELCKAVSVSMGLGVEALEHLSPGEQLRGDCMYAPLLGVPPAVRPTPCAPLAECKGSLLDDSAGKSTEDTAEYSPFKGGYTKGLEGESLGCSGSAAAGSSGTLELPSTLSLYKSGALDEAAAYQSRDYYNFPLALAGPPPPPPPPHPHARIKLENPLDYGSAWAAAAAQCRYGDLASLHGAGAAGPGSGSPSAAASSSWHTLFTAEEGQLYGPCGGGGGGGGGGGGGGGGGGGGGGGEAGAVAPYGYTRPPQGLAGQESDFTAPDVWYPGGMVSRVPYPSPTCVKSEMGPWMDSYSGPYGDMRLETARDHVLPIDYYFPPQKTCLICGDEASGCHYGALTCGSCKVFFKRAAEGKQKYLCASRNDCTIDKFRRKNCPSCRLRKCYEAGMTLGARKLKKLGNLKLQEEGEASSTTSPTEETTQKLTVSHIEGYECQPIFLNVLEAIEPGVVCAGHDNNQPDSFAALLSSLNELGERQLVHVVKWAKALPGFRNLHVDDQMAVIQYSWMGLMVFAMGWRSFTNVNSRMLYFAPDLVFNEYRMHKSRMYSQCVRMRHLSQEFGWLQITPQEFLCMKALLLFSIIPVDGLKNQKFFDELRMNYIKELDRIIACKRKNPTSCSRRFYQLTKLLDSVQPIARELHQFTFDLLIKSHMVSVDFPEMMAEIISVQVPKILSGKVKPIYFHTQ

CWR22R [2] = assay: Potency index, ratio IC50 of bicalutamide to IC50 of compound for antiproliferative activity against human 22Rv1 cells; type: functional
CWR22R [3] = assay: Potency index, ratio IC50 of enzalutamide to IC50 of compound for antiproliferative activity against human 22Rv1 cells; type: functional
[4] = Homo sapiens, MCF7, 96 h, read-out: IC50
[5] = Homo sapiens, 22Rv1, 96 h, read-out: IC50

SMILES | IC50 (MCF7; [4]) | IC50 (CWR22R [1]; [5]) | IC50 (Androgen receptor) | IC50 (MCF7; mcf7) | IC50 (CWR22R [1]; cwr22r) | also measured
COc1ccc(C(=O)COc2ccc3c(C)cc(=O)oc3c2)cc1 | > 100 µM | > 100 µM | Not Active |  |  | 
COc1cccc(C(=O)COc2ccc3c(C)cc(=O)oc3c2)c1 | 2.21 µM | 8.41 µM |  |  |  | 
Cc1ccc(C(=O)COc2ccc3c(C)cc(=O)oc3c2)cc1 | > 100 µM | > 100 µM | Not Active |  |  | 
Cc1cc(=O)oc2cc(OCC(=O)c3ccccc3)ccc12 | > 100 µM | > 100 µM | Not Active |  |  | 
O=C(COc1ccc2c(C(F)(F)F)cc(=O)oc2c1)c1ccc2ccccc2c1 |  |  | Not Active | Not Active | Not Active | 
Cc1cc(=O)oc2cc(OCC(=O)c3ccc(F)cc3)ccc12 | > 100 µM | > 100 µM | Not Active |  |  | 
Cc1cc(=O)oc2cc(OCC(=O)c3ccc4c(c3)OCCCO4)ccc12 | > 100 µM | > 100 µM | Not Active |  |  | 
Cc1cc(=O)oc2cc(OCC(=O)c3ccc4ccccc4c3)ccc12 | > 100 µM | > 100 µM | Not Active |  |  | 
O=C(COc1ccc2c(C(F)(F)F)cc(=O)oc2c1)c1ccc(OC(F)(F)F)cc1 |  |  | Not Active | Not Active | Not Active | 
Cc1cc(=O)oc2cc(OCC(=O)c3ccc(OC(F)(F)F)cc3)ccc12 | > 100 µM | > 100 µM | Not Active |  |  | 
O=C(COc1ccc2c(C(F)(F)F)cc(=O)oc2c1)c1ccc(F)cc1 |  |  | Not Active | Not Active | Not Active | 
Cc1cc(=O)oc2cc(OCC(=O)C(C)(C)C)ccc12 |  |  |  |  |  | IC50 (Androgen receptor; read-out: IC50): 3.76 µM
CC(C)(C)c1ccc(C(=O)COc2ccc3c(C(F)(F)F)cc(=O)oc3c2)cc1 |  |  | Not Active | Not Active | Not Active | 
O=C(COc1ccc2c(C(F)(F)F)cc(=O)oc2c1)c1ccccc1 |  |  | Not Active | Not Active | Not Active | 
Cc1cc(=O)oc2cc(OCC(=O)c3ccc(C#N)cc3)ccc12 | > 100 µM | > 100 µM | Not Active |  |  | 
N#Cc1ccc(C(=O)COc2ccc3c(C(F)(F)F)cc(=O)oc3c2)cc1 |  |  | Not Active | Not Active | Not Active | 
COc1cccc(C(=O)COc2ccc3c(C(F)(F)F)cc(=O)oc3c2)c1 |  |  | Not Active | Not Active | Not Active | 

SMILES | IC50 (MCF7; [4]) | IC50 (CWR22R [1]; [5]) | IC50 (Androgen receptor) | IC50 (MCF7; mcf7) | IC50 (CWR22R [1]; cwr22r) | also measured
O=C(COc1ccc2c(C(F)(F)F)cc(=O)oc2c1)c1cc(C(F)(F)F)cc(C(F)(F)F)c1 |  |  | Not Active | Not Active | Not Active | 
Cc1cc(=O)oc2cc(OCC(=O)c3ccccc3C(F)(F)F)ccc12 | 43.2 µM | 20.4 µM |  |  |  | Ratio IC50 (CWR22R [2]): 2
O=C(COc1ccc2c(C(F)(F)F)cc(=O)oc2c1)c1ccc2c(c1)OCCCO2 |  |  | Not Active | Not Active | Not Active | 
Cc1cc(=O)oc2cc(OCC(=O)c3ccc(C(C)(C)C)cc3)ccc12 | 20.7 µM | 22.3 µM |  |  |  | Ratio IC50 (CWR22R [2]): 2
O=C(COc1ccc2c(C(F)(F)F)cc(=O)oc2c1)c1cccc(C(F)(F)F)c1 |  |  | Not Active | Not Active | Not Active | 
Cc1cc(=O)oc2cc(OCC(=O)c3cccc(C(F)(F)F)c3)ccc12 | 38.4 µM | > 100 µM | Not Active |  |  | 
O=C(COc1ccc2c(C(F)(F)F)cc(=O)oc2c1)c1ccccc1C(F)(F)F |  |  | Not Active | Not Active | Not Active | 
O=C(COc1ccc2c(C(F)(F)F)cc(=O)oc2c1)c1ccc(C(F)(F)F)cc1 |  |  | Not Active | Not Active | Not Active | 
CC(C)(C)C(=O)COc1ccc2c(C(F)(F)F)cc(=O)oc2c1 |  |  | Not Active | Not Active | Not Active | 
Cc1cc(=O)oc2cc(OCC(=O)c3cc(C(F)(F)F)cc(C(F)(F)F)c3)ccc12 | 0.47 µM | 0.93 µM |  |  |  | Ratio IC50 (CWR22R [2]): 50; Ratio IC50 (CWR22R [3]): > 30
Cc1cc(=O)oc2cc(OCC(=O)c3ccc(C(F)(F)F)cc3)ccc12 | > 100 µM | > 100 µM | Not Active |  |  | 
COc1ccc(C(=O)COc2ccc3c(C(F)(F)F)cc(=O)oc3c2)cc1 |  |  | Not Active | Not Active | Not Active | 
Cc1ccc(C(=O)COc2ccc3c(C(F)(F)F)cc(=O)oc3c2)cc1 |  |  | Not Active | Not Active | Not Active | 
CCOC(=O)C(CC)Oc1ccc2c(C)cc(=O)oc2c1 (configuration not stated) |  |  |  |  |  | IC50 (Androgen receptor; read-out: IC50): 5 µM
Cc1cc(=O)oc2cc(OC(C)C(=O)c3ccccc3)ccc12 (configuration not stated) |  |  |  |  |  | IC50 (Androgen receptor; read-out: IC50): 5.09 µM
CC(O)(CS(=O)(=O)c1ccc(F)cc1)C(=O)Nc1ccc(C#N)c(C(F)(F)F)c1 (configuration not stated) [BICALUTAMIDE] |  | 46.2 µM |  |  |  | 
CNC(=O)c1ccc(N2C(=S)N(c3ccc(C#N)c(C(F)(F)F)c3)C(=O)C2(C)C)cc1F [ENZALUTAMIDE] |  | 31.8 µM |  |  |  | 

Source: ChEMBL document CHEMBL3784967, “7-Substituted umbelliferone derivatives as androgen receptor antagonists for the potential treatment of prostate and breast cancer” (Bioorg Med Chem Lett, 2016)
